Rows were chosen to be rich in hits. Some 2.6% of all compounds tested hit in one or more screens of this group.
MC4R antag cAMP: blocks human MC4R cAMP signaling. AID 540295. 0.48% of 360,000 active. inhibition, % at 6.5 µM. P32245. MC4R-expressing cells, MTII-stimulated cAMP, LANCE TR-FRET;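 active = inhibition above its plate's cutoff, the mean of tested wells on that plate plus 3 SD, cut at about 29% in these data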
Target sequence (P32245 whole entry, looked up): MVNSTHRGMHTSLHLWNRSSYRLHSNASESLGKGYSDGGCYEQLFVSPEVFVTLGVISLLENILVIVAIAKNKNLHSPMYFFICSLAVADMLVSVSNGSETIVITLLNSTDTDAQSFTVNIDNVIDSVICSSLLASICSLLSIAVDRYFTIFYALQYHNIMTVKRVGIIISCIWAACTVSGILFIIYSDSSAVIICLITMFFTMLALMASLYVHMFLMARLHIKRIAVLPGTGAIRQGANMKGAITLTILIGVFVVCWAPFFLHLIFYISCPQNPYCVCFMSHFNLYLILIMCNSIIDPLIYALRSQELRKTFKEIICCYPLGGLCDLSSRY
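System – human MC4R-expressing U2OS cells · Also added – Melanotan II · Dosing – one concentration, 6.5 µM nominal · Timing – 30-min compound, 1-h challenge, 1-h detection, room temperature · Measured by – Eu-cAMP/anti-cAMP TR-FRET, emission 671 nm · Replicates – singlicate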
Exocytosis inh: lytic granule exocytosis inhibition | inhibition, % at 10 µM | TALL-104 LAMP-1 surface exposure, flow cytometry; cells stimulated with thapsigargin and PMA | 0.66% of 360,000 active;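 active = inhibition above about 55%, limit read from the data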
T cell HTS: modulates CD8 T cell binding to vesicles | response (vesicle binding), % at 7 µM | AID 2052 | 2C CD8+ T cell-vesicle binding, flow cytometry; hits give low values | 0.068% of 330,000 active;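 active = response, share of CD8 T cells binding vesicles, and their 90th percentile fluorescence all below set limits, cut at about 80% in these data, passing the limit was not always enough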;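 note: values below 100% mean blocked vesicle binding to the CD8+ T cells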
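Also added: QL9-peptide-loaded Drosophila micro-vesicles bearing Ld, ICAM-1 and B7-1; Test system: purified 2C TCR transgenic mouse naive CD8+ T cells; Measured by: cytometric PE anti-B7-1 and Alexa647 anti-CD8 signals after 1% paraformaldehyde fixation; Timing: binding step 1.5 h, 37 °C, antibody labelling 20 min, ice.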
MC4R ag barr: agonists of human melanocortin 4 receptor (MC4R) beta-arrestin. U2OS MC4R beta-arrestin complementation, luminescence; percent of melanotan II response, DMSO zero. activation, % at 8.9 µM. 0.98% of 360,000 active. AID 540308;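 active = activation above a per-plate cutoff, the mean activation of sample wells on that plate plus 3 SD, cut at about 8% in these data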
EP2 mod: modulators of human EP2 prostaglandin E2 receptor; EP2-expressing cells, cAMP HTRF FRET, PGE2 co-stimulation; AID 940; P43116; 0.83% of 260,000 active; induction, % at 25 µM;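 active = compounds whose cAMP rise, as percent of the full-agonist control response, exceeds 60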;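 note: rat C6 glioma line stably carrying human EP2 under a CMV promoter; the protocol text gives 20 µM as final concentration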
Target sequence (P43116 whole entry, looked up): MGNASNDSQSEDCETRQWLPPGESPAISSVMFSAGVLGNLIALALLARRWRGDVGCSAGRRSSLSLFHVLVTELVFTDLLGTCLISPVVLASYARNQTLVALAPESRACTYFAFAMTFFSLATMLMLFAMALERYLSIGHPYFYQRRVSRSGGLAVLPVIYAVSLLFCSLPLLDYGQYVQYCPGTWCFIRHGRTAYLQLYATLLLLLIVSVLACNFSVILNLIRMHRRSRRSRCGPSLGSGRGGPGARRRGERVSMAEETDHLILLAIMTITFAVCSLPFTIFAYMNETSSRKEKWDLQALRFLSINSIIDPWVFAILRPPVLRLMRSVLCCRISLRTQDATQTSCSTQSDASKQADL
PGE2 EP2 inh: inhibitors of human EP2 prostaglandin E2 receptor; P43116; C6 glioma cells expressing human EP2, cAMP TR-FRET; cells stimulated with saturating PGE2; inhibition, % at 25 µM; 0.52% of 260,000 active;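 active = percent inhibition above 40 after rounding to a whole number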;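 note: rat C6 glioma host cells with rolipram phosphodiesterase inhibitor present; the protocol text gives 20 µM as final concentration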
U2OS cAMP counter: U2OS forskolin cAMP inhibition counter-screen. inhibition, % at 6.5 µM. shares compounds with MC4R antag cAMP. 26% of 1,600 active. AID 602193. parental U2OS, LANCE TR-FRET;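 active = mean inhibition over triplicates above the low-control well mean plus 3 SD, set per campaign, cut at about 13% in these data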;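 note: signal is single emission at 671 nm which falls as cellular cAMP rises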
MC4R cAMP antag: human MC4R cAMP antagonism confirmation; shares compounds with MC4R antag cAMP; MC4R-expressing cells, MTII-stimulated cAMP, TR-FRET; inhibition, % at 6.5 µM; 27% of 1,600 active; AID 602195; in the data active = inhibition above about 29%
A number is an active result; . = inactive; ? = inconclusive; / = no result given.

SMILES | MC4R antag cAMP | Exocytosis inh | T cell HTS | MC4R ag barr | EP2 mod | PGE2 EP2 inh | U2OS cAMP counter | MC4R cAMP antag
Cc1cc(C(=O)N2CCCc3ccccc32)no1 | . | . | . | . | . | . | / | /
COc1ccccc1CN(C)C(=O)C(NC(=O)Cc1cccc2ccccc12)C(C)C (stereo not drawn) | 36 | . | . | . | / | / | . | .
O=C(NC(=S)N1CCOCC1)C12CC3CCC(CC(C3)C1)C2 | . | . | . | . | . | . | / | /
Cc1cc(NCCCN2CCOCC2)n2nc(C)c(-c3cccs3)c2n1 | / | / | / | / | . | / | / | /
C=CC(=O)N1C/C(=C/c2ccc(Cl)cc2)C(=O)/C(=C\c2ccc(Cl)cc2)C1 | 45 | 86 | / | . | / | / | 22 | .
Cc1ccc(N2C(=O)c3cccc([N+](=O)[O-])c3C2=O)cc1C | 42.5 | . | . | . | . | . | 22.9 | 45.4
NS(=O)(=O)c1ccc(Nc2ncccc2[N+](=O)[O-])cc1 | . | . | . | . | . | . | / | /
COc1ccccc1-c1cc2nc(-c3ccccc3)cc(N3CCN(C(=O)c4ccco4)CC3)n2n1 | 29 | . | / | . | / | / | . | .
COCc1ccc(C(=O)N2CCCC(C(=O)c3ccc(Cl)cc3C)C2)o1 (stereo not drawn) | . | . | . | . | / | / | / | /
O=C(OC1CCOC1=O)C1CCN(S(=O)(=O)c2ccc(Cl)c(C(F)(F)F)c2)CC1 (stereo not drawn) | 51 | . | . | . | / | / | 14 | 50
Cc1cc(=O)oc2c(N)nccc12 | / | . | / | / | / | / | / | /
Brc1ccc(-c2nnc3sc(CNCc4ccc5c(c4)OCO5)cn23)cc1 | . | . | . | . | . | . | / | /
CCCC(=O)N1CCC(Cc2ccccc2)CC1 | . | ? | . | . | / | / | / | /
O=C(NCCN1C(=O)S/C(=C\c2ccc(Cl)c([N+](=O)[O-])c2)C1=O)C1=COCCO1 | 29.1 | . | . | . | / | / | . | .
CSc1nc2[nH]c(=O)n(O)c(=O)c2n1Cc1ccccc1 | . | . | / | . | / | / | / | /
COc1ccccc1NCC(=O)N/N=C(\C)c1cccs1 | 40 | . | . | . | . | . | . | .
O=C1c2ccccc2C(Nc2ccc3c(c2)OCCO3)N1Cc1ccc2c(c1)OCO2 (stereo not drawn) | . | . | . | . | . | . | / | /
CC(CCN1CCOCC1)c1ccccc1 (stereo not drawn) | . | . | . | . | / | / | / | /
O=[N+]([O-])c1cccnc1S(=O)(=O)c1ccccc1 | 32.6 | ? | . | . | / | / | 14.4 | 38.2
CC1CCC2(CC1)NC(=O)N(CC(=O)NC(=O)Nc1ccc3c(c1)OCCO3)C2=O (stereo not drawn) | 29 | . | . | . | . | . | . | .
CCOC(=O)N1CCN(C(=O)CSc2nnc(CNC(=O)c3ccccc3F)o2)CC1 | . | . | . | . | . | . | / | /
CC(=O)N1N=C(c2ccc(C)cc2)CC1c1ccco1 (stereo not drawn) | 29.5 | . | . | . | . | . | . | .
COc1ccccc1NC(=O)c1ccc(NC(=O)CN2CCCC2)cc1 | . | . | . | . | . | . | / | /
CN(C(=O)COC(=O)CNC(=O)c1ccc(Cl)cc1Cl)c1ccccc1 | 30.0 | . | . | . | . | . | . | .
O=C1ON=C(c2cccc([N+](=O)[O-])c2)/C1=C/c1ccc(O)cc1 | 38 | . | . | . | . | . | . | .
SMILES | MC4R antag cAMP | Exocytosis inh | T cell HTS | MC4R ag barr | EP2 mod | PGE2 EP2 inh | U2OS cAMP counter | MC4R cAMP antag
Cc1ccc(C)c(NC(=O)c2cc(=O)c3ccccc3o2)c1 | . | . | . | . | . | . | / | /
O=C(CNC(=O)c1ccc(Cl)cc1Cl)OCc1nc2ccccc2s1 | 29.2 | . | . | . | . | . | 13.5 | .
COc1cccc(C(c2c(N)n(C)c(=O)n(C)c2=O)C(C)[N+](=O)[O-])c1 (stereo not drawn) | 33 | . | . | . | . | . | . | .
Cc1cccc(C(=O)Nc2ccc(C(=O)/C=C/c3cccnc3)cc2)c1 | 29.9 | . | . | . | . | . | . | .
COc1cccc(C(=O)Nc2c(C(N)=O)oc3ccccc23)c1 | . | . | . | . | . | . | / | /
O=C(COC(=O)CNS(=O)(=O)c1cccc(Br)c1)Nc1ccccc1Sc1ccccc1 | 29.2 | . | . | . | . | . | . | .
C/C(=N\NC(=O)c1ccc(CN(C)S(=O)(=O)c2ccc(C)cc2)cc1)c1ccc(OC(F)F)cc1 | . | . | . | . | . | . | / | /
C=CCc1c(C)[nH]c2ccc(Br)cc2c1=O | / | / | / | / | . | . | / | /
Cc1cccc(N(Cc2ccccc2)C(=O)c2ccc(S(C)(=O)=O)cc2)c1 | . | . | . | . | / | / | / | /
COC(=O)C1=C(C(=O)OC)SC2(S1)C(C(=O)OC)=C(C(=O)OC)SC1=C2c2cccc(C)c2NC1(C)C | 40.7 | . | . | . | . | . | . | 44.5
CCN(CC)S(=O)(=O)c1ccc(OC)c(NC(=O)Cn2cnc3c2c(=O)n(C)c(=O)n3C)c1 | 33 | . | . | . | . | . | . | .
O=c1c(Cl)c(N2CCN(c3ccc(F)cc3)CC2)cnn1C12CC3CC(CC(C3)C1)C2 | 28.5 | . | . | . | . | . | . | .
O=C(O)c1ccc(CSc2nnc(-c3ccccc3Cl)n2-c2ccccc2)cc1 | . | . | . | . | . | . | / | /
CCOC(=O)C1(Cc2cccc(Cl)c2)CCCN(C(=O)c2cc(C)on2)C1 (stereo not drawn) | . | . | . | . | / | / | / | /
COc1cc(NC(=O)c2ccc3c(c2)OCO3)ccc1NC(=O)c1cc2ccccc2o1 | / | / | / | / | . | . | / | /
COc1ccc(NC(=O)CCC(=O)NCCO)cc1 | 37.2 | . | . | . | . | . | . | .
O=C(CCn1c(=O)oc2ccccc21)NCCC1=CCCCC1 | . | . | . | . | . | . | / | /
O=C(CCC(=O)OCC(=O)c1ccc(Br)cc1)Nc1ccc(Br)c2cccnc12 | . | . | . | . | . | . | / | /
COc1ccc(CCNC(=O)C(C)OC(=O)c2cc3oc(C)cc3n2C)cc1OC (stereo not drawn) | / | / | / | / | . | . | / | /
